A selection: hits, their analogues and other compounds. The true share with any hit is near 2.1%.
p97 inhibitor: human p97 ATPase inhibition; P55072; recombinant p97 ATPase, Kinase-Glo ATP luminescence, 3 h; inhibition, % at 8 µM; actives 0.42% (n = 220,000); AID 1481; in the data active = inhibition above about 15%
Target sequence (P55072 whole entry, looked up): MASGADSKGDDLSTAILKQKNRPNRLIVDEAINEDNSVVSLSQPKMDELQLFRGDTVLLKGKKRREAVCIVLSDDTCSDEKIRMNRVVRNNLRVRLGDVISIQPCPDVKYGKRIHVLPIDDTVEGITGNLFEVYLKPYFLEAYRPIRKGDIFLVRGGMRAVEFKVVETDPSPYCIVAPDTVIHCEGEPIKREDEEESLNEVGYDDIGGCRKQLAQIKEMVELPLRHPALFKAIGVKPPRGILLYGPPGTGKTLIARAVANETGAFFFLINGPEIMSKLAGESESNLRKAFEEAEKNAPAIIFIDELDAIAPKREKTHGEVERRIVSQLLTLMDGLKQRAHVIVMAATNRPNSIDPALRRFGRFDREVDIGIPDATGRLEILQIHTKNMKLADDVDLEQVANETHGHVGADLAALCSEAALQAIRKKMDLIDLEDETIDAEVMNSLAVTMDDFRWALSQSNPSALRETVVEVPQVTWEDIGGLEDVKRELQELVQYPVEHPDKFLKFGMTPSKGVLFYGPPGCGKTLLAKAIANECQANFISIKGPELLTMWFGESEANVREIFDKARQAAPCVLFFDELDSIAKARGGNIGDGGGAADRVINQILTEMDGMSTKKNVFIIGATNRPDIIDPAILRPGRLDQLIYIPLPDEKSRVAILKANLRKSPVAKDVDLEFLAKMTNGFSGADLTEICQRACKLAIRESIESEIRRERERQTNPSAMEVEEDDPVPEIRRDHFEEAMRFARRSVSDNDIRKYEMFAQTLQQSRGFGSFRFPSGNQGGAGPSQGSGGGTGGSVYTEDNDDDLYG
Runt-CBFb FRET: inhibitors of human RUNX1 Runt domain binding to CBFb | Cerulean-Runt/Venus-CBFb FRET ratio 530/480, 1 h | inhibition, % at 20 µM | actives 0.46% (n = 220,000);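 active = inhibition over about 50% at 20 µM in the single-dose screen, limit read from the data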
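Buffer or medium: Tris pH 7.5 buffer with BSA. Assay system: Cerulean-labeled Runt domain protein. Amount: each fluorescent fusion protein 100 nM. Read-out basis: loss of energy transfer signal. Incubation: 1 h compound exposure, room temperature. Probe or stimulus: Venus-CBFb binding partner, 100 nM. Detection: FRET, excitation 422 nm, emission at 530 and 480 nm.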
Hck-Nef inh: blocks Nef-activated human Hck kinase | P08631 | Recombinant Hck-YEEI plus Nef, Z-Lyte FRET kinase assay | inhibition, % at 20 µM | actives 0.68% (n = 220,000);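 active = Hck-Nef kinase inhibition above about 50%, limit read from the data; inactive = inhibition below that limit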
RanGTP-Imp inh: disruptors of Ran-importin-beta complex formation – biochemical, FRET, CFP-Ran, YFP-importin-beta, homogeneous, primary screen | cell-free CFP-Ran/YFP-importin-beta FRET ratio | inhibition, % (concentration not given with the values) | actives 1.1% (n = 300,000) | AID 2216;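 active = more than half of the replicate wells show a fall in the fluorescence ratio signal beyond about 16%, limit read from the data, passing the limit was not always enough; inconclusive = exactly half of the replicate wells pass the set limit; inactive = fewer than half of replicates pass the limit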
Tb hexokinase: blocks Trypanosoma brucei hexokinase 1 activity; recombinant TbHK1, G6PDH-coupled NADH A340; inhibition, % at 10 µM; actives 0.11% (n = 220,000);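 active = inhibition of 50% or more in the single-dose primary screen; inactive = inhibition below 50%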
Runt-SMMHC FRET: inhibitors of human RUNX1 Runt domain binding to CBFb-SMMHC | Q01196+Q13951 | AID 1434 | actives 0.74% (n = 220,000) | inhibition, % at 20 µM | Cerulean-Runt/Venus-CBFb-SMMHC FRET ratio 530/480, 1 h;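 active = mean inhibition across duplicate retests at 20 µM reaching about 50%, limit read from the data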;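 note: inhibitors lower the FRET ratio by blocking Runt binding to CBFb-SMMHC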
G6PDH counter: counter-screen for TbHK1 inhibitors: Leuconostoc G6PDH inhibition. shares compounds with Tb hexokinase. purified G6PDH, NADH absorbance, 1 h. inhibition, % at 10 µM. actives 7% (n = 210);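 active = at least 50% inhibition in the glucose-6-phosphate dehydrogenase coupled counterscreen; inconclusive = no clear call, values can overlap the other calls; inactive = inhibition below 50%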
TbHK1 confirm: T. brucei hexokinase 1 inhibition, rescreen; shares compounds with Tb hexokinase; recombinant TbHK1, G6PDH-coupled NADH A340 absorbance; inhibition, % at 10 µM; actives 10% (n = 210); AID 2560;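 active = inhibition of at least 50% in both of the two screening runs; inconclusive = at least 50% in one run, below 50% in the other; inactive = inhibition below 50% in both runs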
A number is an active result; 0 = inactive; ? = inconclusive; - = no result shown; ! = not active in a repeat.

SMILES	p97 inhibitor	Runt-CBFb FRET	Hck-Nef inh	RanGTP-Imp inh	Tb hexokinase	Runt-SMMHC FRET	G6PDH counter	TbHK1 confirm
CCN(CC)S(=O)(=O)c1ccc(C(=O)Nc2ncn(Cc3ccccc3)n2)cc1	0	0	0	0	63.7	0	0	0
COC(=O)c1c(C)[nH]c(C(=O)CSc2ccc(Cl)cc2)c1C	0	0	0	0	50.4	0	0	0
CC(C)(C)OC(=O)NCC(=O)NCC(=O)OCc1ccccc1	0	0	0	0	53.5	0	0	0
Cc1ccccc1CN(C)C(C)C(=O)Nc1ccccc1F (stereo unspecified)	0	0	0	0	0	0	-	-
N#Cc1cc(Sc2ccccn2)c(Sc2ccccn2)cc1C#N	0	0	0	0	57.9	0	0	0
COc1ccc(-c2cc(=O)oc3cc(OCC(C)=O)ccc23)cc1	0	0	0	0	0	0	-	-
C=CCn1c(=O)c(C(=O)NCc2ccccc2Cl)c(O)c2ccccc21	-	-	-	0	-	-	-	-
CC(=O)Nc1ccc(N=Cc2c(O)c3ccccc3oc2=O)cc1	-	-	-	0	-	-	-	-
Cc1ccccc1OCc1n(CC(=O)OC2CC(C)CCC2C(C)C)c2ccccc2[n+]1C (stereo unspecified)	0	0	0	0	75.6!	0	0	0
Cc1cc(NC(=O)COC(=O)CCCOc2ccc(Cl)cc2C)no1	0	0	0	0	54.9	0	0	0
O=C(NC1CCCCC1)C1CCN(S(=O)(=O)N2CCOCC2)CC1	0	0	0	?	58.4	0	0	0
O=C1NN(c2ccccc2)C(=O)/C1=C/c1ccc(-c2ccc(Cl)c(C(=O)O)c2)o1	0	0	0	0	0	0	-	-
CCN(CC)CCCN1C(=O)c2oc3ccccc3c(=O)c2C1c1cccnc1 (stereo unspecified)	0	0	0	0	53.6	0	0	0
CCOC(=O)N1CCN(c2ccc(S(=O)(=O)N(Cc3ccccc3)Cc3ccccc3)cn2)CC1	0	0	0	0	57.6	0	0	0
COc1ccc(-c2nc(CCl)cs2)cc1OC	0	0	0	0	0	0	-	-
Cc1ccc(S(=O)(=O)NNC(=S)NC(=O)c2ccc([N+](=O)[O-])cc2)cc1	0	0	0	0	77.8	0	0	0
Cc1ccc(OC(=O)c2cccc(S(=O)(=O)N3CCN(C)CC3)c2)c(Br)c1	-	-	-	0	-	-	-	-
O=C(CN1C2=NCCCN2c2ccccc21)c1ccc([N+](=O)[O-])cc1	0	0	0	0	0	0	-	-
Cc1ccc(CNC(=O)CCS(=O)(=O)c2ccc(Br)cc2)cc1	0	0	0	0	68.3	0	0	79.2
COc1ccc(CN(C(C)=O)c2ccccc2C(=O)O)cc1	0	0	0	0	0	0	-	-
C=CCn1c(NC(=O)c2ccco2)c(S(=O)(=O)c2ccccc2)c2nc3ccccc3nc21	-	0	-	-	-	0	-	-
COC(=O)NCCOC(=O)N(O)c1ccc(Br)cc1	0	0	0	-	56.7	0	0	0
Clc1ccc(-c2nnc(NC3=NCCCCC3)o2)cc1	0	0	0	0	50.0	0	0	0
COc1ccccc1-c1nnn(CC#N)n1	0	0	0	0	52.3	0	0	0
O=C(NCC1CCCN1S(=O)(=O)c1cccs1)c1ccccc1 (stereo unspecified)	-	-	-	0	-	-	-	-
SMILES	p97 inhibitor	Runt-CBFb FRET	Hck-Nef inh	RanGTP-Imp inh	Tb hexokinase	Runt-SMMHC FRET	G6PDH counter	TbHK1 confirm
CCOc1ccccc1N(C)S(=O)(=O)c1ccc2c(c1)CC(C)N2C(=O)C1CC1 (stereo unspecified)	-	-	-	0	-	-	-	-
COc1cccc(/C=C2\Oc3cc(OCC(=O)N4CCCC4)ccc3C2=O)c1OC	-	-	-	0	-	-	-	-
COc1ccc(N2CCN(C(=O)c3ccc4ccccc4n3)CC2)cc1	0	0	0	0	0	0	-	-
COc1ccc(CCNC(=O)c2nnn(CC(=O)Nc3ccccc3C)c2N)cc1OC	0	0	0	0	55.4	0	0	0
COc1ccc(CNC(=O)C2CCN(C(=O)[C@@H](CC(C)C)NC(=O)OC(C)(C)C)CC2)cc1	0	0	0	0	55.8	0	0	0
Cc1ccccc1-n1sc2cc(F)ccc2c1=O	0	0	0	-	55.4	0	0	78.6
COc1cc(/C=C(\C#N)c2nc3c(s2)CCCC3)ccc1O	0	0	0	0	53.7	0	0	87.7
COC(=O)C1=C(NC(=O)c2ccc(C)c(C)c2)CCS1	0	0	0	0	57.4	0	0	0
Cn1c(CNC(=O)c2ccco2)nnc1SCC(=O)Nc1ccc(Cl)cc1	-	-	-	0	-	-	-	-
C=CCn1c(Sc2nnc(C)s2)nc2c1c(=O)[nH]c(=O)n2C	0	0	0	0	0	0	-	-
O=C(OCCN1C(=O)c2ccccc2C1=O)c1cnccn1	0	0	0	0	50.7	0	0	0
COC(=O)c1cc2c(=O)n3ccccc3nc2n(Cc2cccnc2)c1=N	0	-	0	0	0	-	-	-
O=C(/C=C/c1cc[n+](CC(=O)c2ccc3cccc4c3c2CC4)cc1)c1ccc2cccc3c2c1CC3	45.8	0	68.6	0	75.1	0	99.7	0
CC(C)(C)c1ccc(Cn2nnc3c(=O)[nH]c(C4CCN(C(=O)c5ccco5)CC4)nc32)cc1	-	-	-	0	-	-	-	-
CCCCn1c2nc3ccccc3nc2c2c(=O)n(-c3ccccc3)cnc21	0	0	0	0	0	0	-	-
Cc1cccc(N2C(=O)C3C4C=CC(CC4)C3C2=O)c1 (stereo unspecified)	-	-	-	0	-	-	-	-
COc1cc(-c2noc(CCC(=O)Nc3cccnc3)n2)cc(OC)c1OC	0	0	0	0	54.3	0	0	0
COc1ccccc1NS(=O)(=O)c1cc(NC(=O)c2sccc2C)ccc1N1CCOCC1	0	0	0	0	0	0	-	-
Cc1cccc(OC(C)C(=O)NCc2ccc(S(N)(=O)=O)cc2)c1 (stereo unspecified)	0	0	0	0	0	0	-	-
CCN(CC)S(=O)(=O)c1ccc(C(=O)NC2=C(C(=O)OC)SCC2)cc1	0	0	0	0	55.2	0	0	0
CCN(CCCNC(=O)CC(C(=O)N1CCc2ccccc21)n1ccnc1)c1ccccc1 (stereo unspecified)	0	0	0	0	55.5	0	0	0
Cc1cc(OCC[N+]2(C)CCCCC2)nc2ccccc12	0	0	0	0	0	0	-	-
CCN(CC)S(=O)(=O)c1ccc(C(=O)NCc2n[nH]c(=S)n2Cc2ccccc2)cc1	0	0	0	0	60.5	0	0	0
CNC(=O)C1CC(=O)N(c2ccc(OCC(=O)NCc3ccccc3)cc2)C1 (stereo unspecified)	-	-	-	0	-	-	-	-
O=C(NCCC1=CCCCC1)C1CCN(S(=O)(=O)c2ccccc2C(F)(F)F)CC1	-	-	-	0	-	-	-	-
O=C1/C(=C/c2ccco2)SC(=S)N1C1CCS(=O)(=O)C1 (stereo unspecified)	0	0	0	?	0	0	-	-

Compound activity as filed in PubChem.
